Data on 49 variants can be found in the RNAGym collection of RNA variant scans (doi:10.1002/anie.201605470).

B1: Osa-1-4 twister ribozyme (parent)
chain: CCGCCUAACACUGCCAAUGCCGGUCCCAAGCCCGGAUAAAAGUGGAGGGGGCGG

Variants of B1 are the subject of the data set. As to the kind of experiment: self-cleavage, relative activity (ratio to wild type); higher = more cleavage; co-transcriptional. The method in brief: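 A DNA template encoding a 54-nucleotide twister ribozyme from Oryza sativa was made so that each of the 48 positions downstream of the cleavage site carried 97 % wild-type base and 1 % of each other base. Transcription in vitro ran for 2 h at 37 °C, during which the ribozyme could cleave itself. Reverse transcription used a template-switching oligonucleotide, and the products were PCR-amplified and deep-sequenced. Each read was scored as cleaved or uncleaved by whether upstream sequence was present, and relative activity is the fraction cleaved normalised to wild type.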
As for CCGCCUAACACUGCCAACGCCGGUCCCAAACCCGGAUAAAAGUGGAGGGGGCGG [G30A U18C], the self-cleavage stood at 0.04. As for CCGCCUAACACUGCCAAAGCCGGUCCCAAACCCGGAUAAAAGUGGAGGGGGCGG [G30A U18A], the figure is 0.07. For CCGCCUAACACUGCCAAUGCCGGGCCCAUGCCCGGAUAAAAGUGGAGGGGGCGG [A29U U24G], the self-cleavage worked out at 0.01. For the variant CCGCCUAACACUGCCAAUGCCGGCCCCAUGCCCGGAUAAAAGUGGAGGGGGCGG [A29U U24C], the self-cleavage was 0.06. Consider CCGCCUAACACUGCCAAUGCCGGACCCAUGCCCGGAUAAAAGUGGAGGGGGCGG [A29U U24A], for which the self-cleavage worked out at 0.32.

In the case of CCGCCUAACACUGCCAAUGCCGGUCCCAAACCCGGAUAAAAGUGGAGGGGGCGC [G30A G54C], the self-cleavage came out at 0.04.

In the case of CCGCCUAACACUGCCAAUGCCGGUCCCAAACCCGGAUAAAAGUGGAGGGGGCGA [G30A G54A], the self-cleavage stood at 0.05. For the variant CCGCCUAACACUGCCAAUGCCGGUCCCAAACCCGGAUAAAAGUGGAGGGGGCGU [G30A G54U], the self-cleavage was 0.06. CCGCCUAACACUGCCAAUGCCGGUCCCAUGCCCGGAUAAAAGGGGAGGGGGCGG [A29U U43G]: the self-cleavage was found to be 0.08.

As to CCGCCUAACACUGCCAAUGCCGGUCCCAUGCCCGGAUAAAAGCGGAGGGGGCGG [A29U U43C], the self-cleavage was 0.06. In the case of CCGCCUAACACUGCCAAUGCCGGUCCCAUGCCCGGAUAAAAGAGGAGGGGGCGG [A29U U43A], the self-cleavage came out at 0.06. With CCGCCUAACACUGCCAAUGCCGGUCCCAAACCCGAAUAAAAGUGGAGGGGGCGG [G30A G35A] the figure was 0.05.

Take CCGCCUAACACUGCCAAUGCCGGUCCCAAACCCGCAUAAAAGUGGAGGGGGCGG [G30A G35C]: the self-cleavage stood at 0.03. As for CCGCCUAACACUGCCAAUGCCGGUCCCAAACCCGUAUAAAAGUGGAGGGGGCGG [G30A G35U], the figure is 0.04; as for CCGCCUAACACUGCCAAUGCCGGUCCCAAACCCGGAUAAAAGUGGAGGGUGCGG [G30A G50U], 0.04.

CCGCCUAACACUGCCAAUGCCGGUCCCAAACCCGGAUAAAAGUGGAGGGAGCGG [G30A G50A]: the self-cleavage is 0.04.

For CCGCCUAACACUGCCAAUGCCGGUCCCAAACCCGGAUAAAAGUGGAGGGCGCGG [G30A G50C], the self-cleavage was 0.04.

Take CCGCCUAACACAGCCAAUGCCGGUCCCAAACCCGGAUAAAAGUGGAGGGGGCGG [G30A U12A]: the self-cleavage amounted to 0.03. CCGCCUAACACGGCCAAUGCCGGUCCCAAACCCGGAUAAAAGUGGAGGGGGCGG [G30A U12G]: the self-cleavage was 0.02.

Consider CCGCCUAACACCGCCAAUGCCGGUCCCAAACCCGGAUAAAAGUGGAGGGGGCGG [G30A U12C], for which the self-cleavage was found to be 0.03.

With CCGCCUAACACUGCCAAUGCCGGUCCCAACCCCGAAUAAAAGUGGAGGGGGCGG [G30C G35A], the self-cleavage came to 0.05. Regarding CCGCCUAACACUGCCAAUGCCGGUCCCAAACCCAGAUAAAAGUGGAGGGGGCGG [G30A G34A], the self-cleavage is 0.11.

For the variant CCGCCUAACACUGCCAAUGCCGGUCCCAAACCCCGAUAAAAGUGGAGGGGGCGG [G30A G34C], the self-cleavage came to 0.05. Turning to CCGCCUAACACUGCCAAUGCCGGUCCCAAACCCUGAUAAAAGUGGAGGGGGCGG [G30A G34U], the self-cleavage was found to be 0.04. Regarding CCGCCUAACACUGCCAAUGCCGGUCCCAUGCCCGGAUAAAAGUUGAGGGGGCGG [A29U G44U], the self-cleavage worked out at 0.07. With CCGCCUAACACUGCCAAUGCCGGUCCCAUGCCCGGAUAAAAGUGGAGAGGGCGG [A29U G48A] the figure was 0.03; with CCGCCUAACACUGCCAAUGCCGGUCCCAUGCCCGGAUAAAAGUGGAGUGGGCGG [A29U G48U], 0.03; with CCGCCUAACACUGCCAAUGCCGGUCCCAUGCCCGGAUAAAAGUGGAGCGGGCGG [A29U G48C], 0.03. As for CCGCCUAACACAGCCAAUGCCGGUCCCAUGCCCGGAUAAAAGUGGAGGGGGCGG [A29U U12A], the figure is 0.08; as for CCGCCUAACACGGCCAAUGCCGGUCCCAUGCCCGGAUAAAAGUGGAGGGGGCGG [A29U U12G], 0.04.

For CCGCCUAACACCGCCAAUGCCGGUCCCAUGCCCGGAUAAAAGUGGAGGGGGCGG [A29U U12C], the self-cleavage was 0.05. Take CCGCCUAACACUGCCAAUGCCGGUCCCAUGCCCGGAUAAAAGUGAAGGGGGCGG [A29U G45A]: the self-cleavage came to 0.03. With CCGCCUAACACUGCCAAUGCCGGUCCCAUGCCCGGAUAAAAGUGUAGGGGGCGG [A29U G45U], the self-cleavage came out at 0.03. On to CCGCCUAACACUGCCAAUGCCGGUCCCAUGCCCGGAUAAAAGUGCAGGGGGCGG [A29U G45C], for which the self-cleavage is 0.03.

As for CCGCCUAACACUGCCAAUGCCGGUCCCAUGCCCGGAUAAAAGUGGAGGGAGCGG [A29U G50A], the self-cleavage was found to be 0.13. Consider CCGCCUAACACUGCCAAUGCCGGUCCCAUGCCCGGAUAAAAGUGGAGGGUGCGG [A29U G50U], for which the self-cleavage came out at 0.09. With CCGCCUAACACUGCCAAUGCCGGUCCCAUGCCCGGAUAAAAGUGGAGGGCGCGG [A29U G50C] the figure was 0.04; with CCGCCUAACACUGCCAAUGCCGGUCCCAAACCCGGAUAAAAGUGGAGGCGGCGG [G30A G49C], 0.02. CCGCCUAACACUGCCAAUGCCGGUCCCAAACCCGGAUAAAAGUGGAGGUGGCGG [G30A G49U]: the self-cleavage is 0.03.

In the case of CCGCCUAACACUGCCAAUGCCGGUCCCAAACCCGGAUAAAAGUGGAGGAGGCGG [G30A G49A], the self-cleavage stood at 0.02. With CCGCCUAACACUGCCAAUGCCGGUCCCAUGCCCGGAUAAAAGUGGAGGAGGCGG [A29U G49A], the self-cleavage was 0.03. Turning to CCGCCUAACACUGCCAAUGCCGGUCCCAUGCCCGGAUAAAAGUGGAGGUGGCGG [A29U G49U], the self-cleavage came out at 0.02.

In the case of CCGCCUAACACUGCCAAUGCCGGUCCCAUGCCCGGAUAAAAGUGGAGGCGGCGG [A29U G49C], the self-cleavage was determined as 0.04. With CCGCCUAACACUGCCAAUGCCGGUCCCAUGCCCGGAUAAAAGUGGAAGGGGCGG [A29U G47A], the self-cleavage came out at 0.03.

As for CCGCCUAACACUGCCAAUGCCGGUCCCAUGCCCGGAUAAAAGUGGAUGGGGCGG [A29U G47U], the self-cleavage worked out at 0.03.

Regarding CCGCCUAACACUGCCAAUGCCGGUCCCAUGCCCGGAUAAAAGUGGACGGGGCGG [A29U G47C], the self-cleavage came to 0.03. Take CCGCCUAACACUGCCAAUGCCGGUCCCAAACCCGGAUAAAAGUGGAGUGGGCGG [G30A G48U]: the self-cleavage came to 0.01. For CCGCCUAACACUGCCAAUGCCGGUCCCAAACCCGGAUAAAAGUGGAGAGGGCGG [G30A G48A], the self-cleavage came out at 0.01. On to CCGCCUAACACUGCCAAUGCCGGUCCCAAACCCGGAUAAAAGUGGAGCGGGCGG [G30A G48C], for which the self-cleavage amounted to 0.02.
